In ChEMBL document CHEMBL1153363, “Structure-activity relationships for a series of quinoline-based compounds active against replicating and nonreplicating Mycobacterium tuberculosis” (J Med Chem, 2009):
Converted amounts (≈) assume the structure as drawn.

Legend:
Assay type in all cases: functional
Settings in all cases: 168 h
[1] = system: Mycobacterium tuberculosis; test: Antitubercular activity against rifampin-resistant Mycobacterium tuberculosis H37Rv ATCC 27294 after 7 days by microplate alamar blue assay
How it was run: (§1)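 12.8 mM DMSO stocks; two-fold dilutions in Middlebrook 7H12 broth, final 128 to 0.5 µM. Inoculum 2 × 10⁵ cfu/mL, 37 °C. On day 7, Tween 80 plus Alamar Blue added; fluorescence read (ex 530/em 590 nm) after 16-24 h more. MIC = lowest concentration giving ≥90% fluorescence drop versus bacteria-only controls; mean of two runs. RMP and INH positive controls.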

[2] = system: Mycobacterium tuberculosis; test: Antitubercular activity against streptomycin-resistant Mycobacterium tuberculosis H37Rv ATCC 27294 after 7 days by microplate alamar blue assay; how it was run: as §1
[3] = system: Mycobacterium tuberculosis; test: Antitubercular activity against isoniazid-resistant Mycobacterium tuberculosis H37Rv ATCC 27294 after 7 days by microplate alamar blue assay; how it was run: as §1

| Structure (SMILES) | MIC [1] | MIC [2] | MIC [3] |
| --- | --- | --- | --- |
| CN[C@@H]1[C@H](O[C@H]2[C@H](O[C@H]3[C@H](O)[C@@H](O)[C@H](N=C(N)N)[C@@H](O)[C@@H]3N=C(N)N)O[C@@H](C)[C@]2(O)C=O)O[C@@H](CO)[C@H](O)[C@H]1O [STREPTOMYCIN] | 0.2 µM (≈ 0.116 µg/mL) | > 32 µM | 0.38 µM (≈ 0.221 µg/mL) |
| CO[C@H]1/C=C/O[C@@]2(C)Oc3c(C)c(O)c4c(O)c(c(/C=N/N5CCN(C)CC5)c(O)c4c3C2=O)NC(=O)/C(C)=C\C=C\[C@H](C)[C@H](O)[C@@H](C)[C@@H](O)[C@@H](C)[C@H](OC(C)=O)[C@@H]1C [RIFAMPIN] | > 32 µM | 0.05 µM (≈ 0.0411 µg/mL) | 0.06 µM (≈ 0.0494 µg/mL) |
| CCOC(=O)c1cc(-c2cccc(Oc3cc(C(F)(F)F)nc4ccccc34)c2)on1 | 1.27 µM (≈ 0.544 µg/mL) | 1.4 µM (≈ 0.6 µg/mL) | 1.63 µM (≈ 0.698 µg/mL) |
| NNC(=O)c1ccncc1 [ISONIAZID] | 0.43 µM (≈ 0.059 µg/mL) | 0.45 µM (≈ 0.0617 µg/mL) | > 128 µM |
| CCOC(=O)c1cc(COc2cc(C(F)(F)F)nc3cc(C(F)(F)F)cc(C(F)(F)F)c23)on1 | 0.99 µM (≈ 0.497 µg/mL) | 1.55 µM (≈ 0.779 µg/mL) | 0.98 µM (≈ 0.492 µg/mL) |
